Reference: ChEMBL document CHEMBL2311457, “Identification of bacteria-selective threonyl-tRNA synthetase substrate inhibitors by structure-based design” (J Med Chem, 2013)
≈ marks a conversion by molar mass, not a printed value.

How the values were obtained:
Threonine--tRNA ligase = target: T1, Threonine--tRNA ligase (Yersinia pestis, UniProt Q8ZDW5); test: Binding affinity to Yersinia pestis ThrRS by coupled spectrophotometry
T1 sequence (Q8ZDW5 whole entry): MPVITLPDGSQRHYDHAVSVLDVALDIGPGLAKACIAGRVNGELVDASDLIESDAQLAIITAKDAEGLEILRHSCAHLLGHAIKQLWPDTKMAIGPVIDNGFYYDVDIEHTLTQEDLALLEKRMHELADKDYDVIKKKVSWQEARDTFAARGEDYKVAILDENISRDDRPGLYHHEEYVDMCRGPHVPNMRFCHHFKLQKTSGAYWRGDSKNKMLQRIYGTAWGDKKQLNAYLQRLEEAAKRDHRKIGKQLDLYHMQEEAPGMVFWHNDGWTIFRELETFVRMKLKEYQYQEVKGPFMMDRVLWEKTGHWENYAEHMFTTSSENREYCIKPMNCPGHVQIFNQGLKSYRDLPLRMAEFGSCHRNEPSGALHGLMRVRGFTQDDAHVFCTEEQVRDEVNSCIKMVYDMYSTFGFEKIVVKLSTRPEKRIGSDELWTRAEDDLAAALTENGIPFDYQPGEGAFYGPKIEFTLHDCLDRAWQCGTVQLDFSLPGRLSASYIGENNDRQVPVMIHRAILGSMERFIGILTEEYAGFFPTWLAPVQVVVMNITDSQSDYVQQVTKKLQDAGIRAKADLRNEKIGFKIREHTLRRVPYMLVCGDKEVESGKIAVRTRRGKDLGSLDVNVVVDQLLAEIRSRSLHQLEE
Summary of the method: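 Coupled spectrophotometric (MESG) readout of pyrophosphate release during adenylation; L-serine 200 mM as surrogate substrate, 4 mM ATP, 5 nM enzyme, Tris pH 7.6, MgCl₂, KCl, DTT, 2% DMSO. Inhibitor 16-point 2-fold series, 50 μM–1.5 nM, normalised to no-inhibitor and no-enzyme controls. IC50 from 4-parameter fit; Ki by bisubstrate Cheng–Prusoff.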

[1] = Binding affinity to Escherichia coli ThrRS by coupled spectrophotometry
Summary of the method: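 Coupled spectrophotometric assay following pyrophosphate released during ATP-dependent adenylation, read out through MESG with inorganic pyrophosphatase and purine nucleoside phosphorylase. Buffer was 60 mM Tris pH 7.6, 10 mM MgCl₂, 20 mM KCl, 0.5 mM DTT, 2% DMSO, with 4 mM ATP, 200 mM L-serine as surrogate substrate and 5 nM enzyme.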

[2] = test system: Burkholderia thailandensis; test: Antimicrobial activity against isogenic amrAB-oprA/bpeAB-oprB double knockout Burkholderia thailandensis E264 measured after overnight incubation by alamarBlue assay; assay type: functional
[3] = test system: Burkholderia thailandensis; test: Antimicrobial activity against wild type Burkholderia thailandensis E264 measured after overnight incubation by alamarBlue assay; assay type: functional
Haemophilus influenzae = test: Antimicrobial activity against wild type Haemophilus influenzae ATCC 31517 measured after overnight incubation by alamarBlue assay; assay type: functional
Summary of the method: (§1)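 Broth microdilution per CLSI; DMSO stocks at 6.4 mg/mL, serially diluted and added 1:50 to inoculated medium for final 0.063–128 μg/mL. Inoculum about 5 × 10⁵ CFU/mL, checked by plating. Overnight at 37 °C; H. influenzae grown in Haemophilus test medium broth with 5% CO₂. alamarBlue added for 1 h; MIC read as the lowest concentration with no visible color change.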

Escherichia coli [4] = test: Antimicrobial activity against Escherichia coli BW25113 expressing TolC Leu13-Ala480 deletion mutant measured after overnight incubation by alamarBlue assay; assay type: functional
Escherichia coli [5] = test: Antimicrobial activity against Escherichia coli BAS849 expressing Imp Thr332-Tyr354 deletion mutant measured after overnight incubation by alamarBlue assay; assay type: functional
Escherichia coli [6] = test: Antimicrobial activity against wild type Escherichia coli ATCC 25922 measured after overnight incubation by alamarBlue assay; assay type: functional; summary of the method: as §1
[7] = Binding affinity to Burkholderia thailandensis ThrRS by coupled spectrophotometry
[8] = target: T2, Threonine--tRNA ligase 1, cytoplasmic (Homo sapiens, UniProt P26639); test: Binding affinity to human cytoplasmic ThrRS by coupled spectrophotometry
T2 sequence (P26639 whole entry): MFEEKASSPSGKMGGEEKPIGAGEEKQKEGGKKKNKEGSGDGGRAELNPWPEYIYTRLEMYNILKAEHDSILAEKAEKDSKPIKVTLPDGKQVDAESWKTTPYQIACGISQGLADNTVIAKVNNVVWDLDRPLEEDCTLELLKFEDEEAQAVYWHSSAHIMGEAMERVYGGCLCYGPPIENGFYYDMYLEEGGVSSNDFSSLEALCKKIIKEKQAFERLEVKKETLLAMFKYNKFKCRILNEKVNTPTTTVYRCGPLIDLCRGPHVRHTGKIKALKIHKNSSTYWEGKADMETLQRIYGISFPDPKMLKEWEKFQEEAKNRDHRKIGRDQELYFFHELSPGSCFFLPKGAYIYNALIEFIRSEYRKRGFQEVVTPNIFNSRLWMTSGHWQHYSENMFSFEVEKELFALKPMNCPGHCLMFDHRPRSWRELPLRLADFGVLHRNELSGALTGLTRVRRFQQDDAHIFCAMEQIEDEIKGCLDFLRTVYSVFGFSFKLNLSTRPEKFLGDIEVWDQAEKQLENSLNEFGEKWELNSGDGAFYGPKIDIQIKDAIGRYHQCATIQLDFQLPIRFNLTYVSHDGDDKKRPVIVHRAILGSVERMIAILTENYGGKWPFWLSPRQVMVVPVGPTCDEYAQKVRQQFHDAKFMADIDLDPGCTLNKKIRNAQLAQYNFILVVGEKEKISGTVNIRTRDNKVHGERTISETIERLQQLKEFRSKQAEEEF

| Compound | Ki (Threonine--tRNA ligase) [nM] | Ki [1] [nM] | MIC [2] [µg/mL] | MIC [3] [µg/mL] | MIC (Haemophilus influenzae) [µg/mL] | MIC (Escherichia coli [4]) [µg/mL] | MIC (Escherichia coli [5]) [µg/mL] | MIC (Escherichia coli [6]) [µg/mL] | Ki [7] [nM] | Ki [8] [nM] |
| --- | --- | --- | --- | --- | --- | --- | --- | --- | --- | --- |
| C[C@@H](N)[C@H](N)C(=O)NS(=O)(=O)/C=C/c1cccc(-c2cc(N)ncn2)c1 | > 50000 | > 50000 |  |  |  |  |  |  |  |  |
| C[C@@H](O)[C@H](N)C(=O)NS(=O)(=O)OC[C@@H]1O[C@H](n2cnc3c(N)ncnc32)[C@@H](O)[C@H]1O | 9.8 | 13.1 | 64 (≈ 143 µM) | > 128 | > 128 | > 128 | > 128 | > 128 | 2.8 |  |
| C[C@@H](O)[C@H](N)C(=O)NS(=O)(=O)c1cccc(-c2ccc3c(N)ncnc3c2)c1 | 2.2 | 2.9 | 8 (≈ 19.9 µM) | > 128 | 16 (≈ 39.9 µM) | 64 (≈ 159 µM) | > 128 | > 128 | 0.9 |  |
| C[C@@H](O)[C@H](N)C(=O)NS(=O)(=O)c1cccc(-c2ccc3c(N)nc(N)nc3c2)c1 | 8.2 | 10.7 | 4 (≈ 9.6 µM) | > 128 | 32 (≈ 76.8 µM) | 64 (≈ 154 µM) | > 128 | > 128 | 2.9 |  |
| C[C@@H](O)[C@H](N)C(=O)NS(=O)(=O)c1cccc(-c2ccc3c(N)nc(Cl)nc3c2)c1 | 0.7 | 0.8 | 32 (≈ 73.4 µM) | > 128 | 8 (≈ 18.4 µM) | 16 (≈ 36.7 µM) | 128 (≈ 294 µM) | > 128 | 0.3 |  |
| Cc1nc(N)c2ccc(-c3cccc(S(=O)(=O)NC(=O)[C@@H](N)[C@@H](C)O)c3)cc2n1 | 9.3 | 17.2 |  |  |  |  |  |  | 12.2 |  |
| C[C@@H](O)[C@H](N)C(=O)NS(=O)(=O)c1cccc(-c2ccc3c(N)nc(Cl)cc3c2)c1 | 25 | 20 |  |  |  |  |  |  | 23 |  |
| C[C@@H](O)[C@H](N)C(=O)NS(=O)(=O)c1cccc(-c2ccc3c(N)nccc3c2)c1 | 115 | 90 |  |  |  |  |  |  | 89 |  |
| C[C@@H](O)[C@H](N)C(=O)NS(=O)(=O)c1ccc2ccc(-c3cc(N)ncn3)cc2c1 | 2 | 2.7 | 4 (≈ 9.96 µM) | > 128 | 4 (≈ 9.96 µM) | 64 (≈ 159 µM) | > 128 | > 128 | 0.7 |  |
| C[C@@H](O)[C@H](N)C(=O)NS(=O)(=O)/C=C/c1cccc(-c2cc(N)ncn2)c1 | 1.8 | 2.7 | 32 (≈ 84.8 µM) | > 128 | 8 (≈ 21.2 µM) | 64 (≈ 170 µM) | > 128 | > 128 | 1.1 |  |
| C[C@@H](O)[C@H](N)C(=O)NS(=O)(=O)c1ccc2ccc(-c3ncnc4[nH]ccc34)cc2c1 | 1.8 | 2.4 | 32 (≈ 75.2 µM) | > 128 | 16 (≈ 37.6 µM) | 16 (≈ 37.6 µM) | > 128 | > 128 | 0.6 |  |
| C[C@@H](O)[C@H](N)C(=O)NS(=O)(=O)N1CCc2ccc(-c3ncnc4[nH]ccc34)cc2C1 | 5.7 | 9.5 |  |  |  |  |  |  | 4 |  |
| C[C@@H](O)[C@H](N)C(=O)NS(=O)(=O)c1cccc(-c2ccc3c(c2)CNC3=O)c1 | 3.9 | 7.7 |  |  |  |  |  |  | 7.4 |  |
| C[C@@H](O)[C@H](N)C(=O)NS(=O)(=O)c1cccc(-c2ccc3[nH]nc(Cl)c3c2)c1 | 39 | 52 |  |  |  |  |  |  | 77 |  |
| C[C@@H](O)[C@H](N)C(=O)NS(=O)(=O)c1ccc(Oc2ccccc2)cc1 | 33100 | 36500 |  |  |  |  |  |  | 193000 |  |
| Cc1n[nH]c2ccc(-c3cccc(S(=O)(=O)NC(=O)[C@@H](N)[C@@H](C)O)c3)cc12 | 83 | 127 |  |  |  |  |  |  | 143 |  |
| C[C@@H](O)[C@H](N)C(=O)NS(=O)(=O)c1cccc(-c2ccc3[nH]ncc3c2)c1 | 132 | 182 |  |  |  |  |  |  | 164 | > 50000 |
| C[C@@H](O)[C@H](N)C(=O)NCc1cccc(-c2ccc3c(N)nc(Cl)nc3c2)c1 | 436 | 329 |  |  |  |  |  |  | 140 |  |
| C[C@@H](O)[C@H](N)C(=O)NNc1cccc(-c2ccc3c(N)nc(Cl)nc3c2)c1 | 70 | 136 |  |  |  |  |  |  | 34 |  |
| C[C@@H](O)[C@H](N)CNS(=O)(=O)c1cccc(-c2ccc3c(N)nc(Cl)nc3c2)c1 | > 50000 | > 50000 |  |  |  |  |  |  |  | > 50000 |
| C[C@@H](O)[C@H](N)C(=O)N(C)S(=O)(=O)c1cccc(-c2ccc3c(c2)CNC3=O)c1 | > 50000 | > 50000 |  |  |  |  |  |  |  | > 50000 |
| CC[C@@H](O)[C@H](N)C(=O)NS(=O)(=O)/C=C/c1cccc(-c2cc(N)ncn2)c1 | 2.7 | 4.3 |  |  |  |  |  |  | 14.1 |  |
| CC(C)[C@@H](O)[C@H](N)C(=O)NS(=O)(=O)/C=C/c1cccc(-c2cc(N)ncn2)c1 | 22.5 | 32.4 |  |  |  |  |  |  | 588 |  |
| C[C@@H](O)[C@H](O)C(=O)NS(=O)(=O)/C=C/c1cccc(-c2cc(N)ncn2)c1 | > 50000 | > 50000 |  |  |  |  |  |  |  | > 50000 |
